Article PMC4142138 (European Journal of Drug Metabolism and Pharmacokinetics, 2014)
In brackets after ≈: the same amount, converted by molar mass.

What was measured:
[1] = In vitro pH solubility profile in Britton–Robinson buffer; type: physicochemical; details: pH 6, aqueous buffer, thermodynamic from solid
Procedure, shortened: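 Excess solid added to Britton–Robinson buffer at the set pH in a vial, rolled 4 h at ambient temperature. A sample was filtered by centrifugation through a 0.45 μm PVDF membrane. The clear filtrate was assayed by gradient reversed-phase HPLC on C18 (water/acetonitrile, 0.05 % TFA) with UV detection at 220 nm.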

healthy elderly subjects = assay: Safety and tolerability; type: in vivo, human; details: whole study
Procedure, shortened: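 Healthy elderly (65–80 y) male or non-childbearing female volunteers in a single-centre randomised crossover study; 20 subjects through 4 treatment periods. Each period had omeprazole 20 mg QD for 5 days and a single oral 50 mg test compound dose (fed or fasted), with washout ≥3 days. AEs, vital signs, ECGs, clinical chemistry, haematology, urinalysis and physical examination were summarised by treatment.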

CXCR2 = details: read-out: IC50 for CXCL8 binding; ref GSK, data on file; cited from earlier work
[2] = type: in vivo; details: human, whole blood, po, 50 mg
[3] = all treatment periods, 20 subjects

solubility at 4 h [1]: 3 µg/mL (≈ 6.79 µM) | half-life [2]: 7 to 9 h
Compound: Cc1c(F)cccc1NC(=O)Nc1ccc(Cl)c(S(=O)(=O)[C@H]2CCCNC2)c1O [danirixin, Danirixin]
serious AEs (healthy elderly subjects): no serious AEs | subjects reporting AEs during the study (healthy elderly subjects; [3]): 45% | subjects reporting headaches during the study (healthy elderly subjects; [3]): 20% | IC50 (CXCR2): […]
